TbMetRS inhib: blocks T. brucei methionyl-tRNA synthetase activity; AID 624268; inhibition, % at 11.9 µM; 360,000 compounds, 0.4% hits; purified T. brucei MetRS, ATP depletion, Kinase-Glo luminescence;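 active = inhibition above a per-plate cutoff of the control wells' mean inhibition plus 3 SD, cut at about 5.5% in these data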
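Material – parasite MetRS enzyme · Medium – HEPES-MgCl2-KCl buffer plus DTT, spermine, BSA, pyrophosphatase · Reagent – ATP, methionine and E. coli bulk tRNA substrates · Times – 15 min enzyme-compound preincubation, 2 h reaction, 10 min detection, 25 °C · Measured by – luminescence of leftover ATP · Evaluation – percent inhibition relative to median high and low control wells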
iPSC survival up: hiPSC single-cell survival enhancement; 360,000 compounds, 0.044% hits; survival enhancement, % at 20 µM; ATPlite luminescence; 100% = ROCK inhibitor wells, 0% = DMSO; in the data active = survival enhancement above about 18%;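 note: cells exposed to compounds for 16 hours before the ATP read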
Granule exo inh: lytic granule exocytosis inhibition; TALL-104 LAMP-1 surface exposure, flow cytometry; cells stimulated with thapsigargin and PMA; inhibition, % at 10 µM; 360,000 compounds, 0.66% hits; AID 651702;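 active = inhibition above about 55%, limit read from the data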
ABCB6 inh 2: blocks the human ABCB6 transporter | Q9NP58 | 360,000 compounds, 0.19% hits | K562-ABCB6 porphyrin accumulation, flow cytometry, 1 h; stronger effect = lower value | fluorescence ratio to DMSO, % at 10 µM;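 active = fluorescence ratio to DMSO below 75%, the collection mean minus 3 SD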;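 note: signal is porphyrin accumulated inside mitochondria; lower ratio means ABCB6 inhibition with less porphyrin fluorescence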
MC4R antag cAMP: blocks human MC4R cAMP signaling; MC4R-expressing cells, MTII-stimulated cAMP, LANCE TR-FRET; 360,000 compounds, 0.48% hits; P32245; inhibition, % at 6.5 µM;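 active = inhibition above its plate's cutoff, the mean of tested wells on that plate plus 3 SD, cut at about 29% in these data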
Target sequence (P32245 whole entry, looked up): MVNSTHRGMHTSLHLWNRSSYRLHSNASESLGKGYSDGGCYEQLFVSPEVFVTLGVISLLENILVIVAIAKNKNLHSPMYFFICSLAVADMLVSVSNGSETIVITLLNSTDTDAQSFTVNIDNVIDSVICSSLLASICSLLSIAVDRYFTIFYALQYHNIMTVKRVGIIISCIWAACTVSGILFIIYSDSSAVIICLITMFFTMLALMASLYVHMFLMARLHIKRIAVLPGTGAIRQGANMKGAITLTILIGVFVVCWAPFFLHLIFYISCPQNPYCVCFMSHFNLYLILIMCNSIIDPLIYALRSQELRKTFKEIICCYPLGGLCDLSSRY
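material = U2OS cells stably expressing human melanocortin 4 receptor (MC4R) | also added = Melanotan II challenge | dosing = single nominal compound dose of 6.5 µM | detection = TR-FRET with Eu-cAMP and labeled anti-cAMP, 671 nm | replication = singlicate | timing = compound 30 min, challenge 1 h, detection 1 h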
MC4R ag barr: human MC4R agonism via beta-arrestin; U2OS MC4R beta-arrestin complementation, luminescence; percent of melanotan II response, DMSO zero; activation, % at 8.9 µM; AID 540308; P32245; 360,000 compounds, 0.98% hits;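 active = activation above a per-plate cutoff, the mean activation of sample wells on that plate plus 3 SD, cut at about 8% in these data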
Numbers stand for hits; - = inactive; . = no result given. Only some compounds are listed: those with a hit (about 2.6% of all), similar ones and a draw of the others.

SMILES	TbMetRS inhib	iPSC survival up	Granule exo inh	ABCB6 inh 2	MC4R antag cAMP	MC4R ag barr
Cc1ccc(/C=C2/C(=O)N(c3ccccc3)C(=S)N2C)o1	-	-	83	-	-	-
Cc1cc(S(=O)(=O)Nc2ccc3ccccc3c2)c(C)s1	-	-	-	-	-	8.8
C#CCOCCOCCOCCNc1nc(N2CCN(C(=O)CCCCCCCCCCNC(=O)Cn3cc(C[C@@H](C)O)nn3)CC2)nc(N2CCN(C(=O)CCCCCCCCCCNC(=O)[C@H](CCCN=C(N)N)n3cc(C[C@@H](C)CC)nn3)CC2)n1	-	-	-	-	42.2	-
O=C(Nc1cccc(C(F)(F)F)c1)C(Sc1n[nH]c(=O)[nH]c1=O)c1ccccc1 (stereo unspecified)	-	-	-	-	-	-
CCCCCC(=O)N1C[C@@H](n2cc(COC(=O)c3ccccc3)nn2)[C@H](O)C[C@@H]1c1ccc(C)cc1	-	-	-	-	-	-
O=S1(=O)CC(N2CCCCC2)CN1CCc1ccccc1 (stereo unspecified)	-	-	-	-	.	.
Cc1cc(C(C)(C)C)cc(C)c1S(=O)(=O)N1CC(=O)Nc2ccccc21	-	-	-	-	-	8.7
C=CCC[C@H](Cc1ccc(F)cc1)C(=O)OC[C@H](Cc1c[nH]c2ccccc12)NC(=O)[C@H](CC=C)CC(=O)N(CCO)Cc1ccccc1	-	-	58.9	-	-	-
CCOc1ccc(Br)cc1S(=O)(=O)Nc1cccc(S(=O)(=O)NC2=NCCC2)c1	-	-	-	-	-	-
CCC1(CC)Cc2ccccc2-c2nc(-c3ccccc3)oc(=O)c21	-	-	-	70	-	-
COc1cccc(Nc2cc(C)c3ccccc3n2)c1	-	-	-	-	-	-
CC(C)c1cc(C(=O)N/N=C/c2cccnc2)n[nH]1	-	-	-	-	-	-
COc1ccc(-c2csc(NC(=O)CSc3nnnn3C)n2)cc1OC	-	-	-	-	-	-
Cc1c(Cl)cccc1NC(=S)NCCc1ccc(F)cc1	-	-	84	-	-	-
O=C(NCCc1ccc(Cl)cc1)C1CCC(CNc2nc(=S)[nH]c3ccccc23)CC1 (stereo unspecified)	-	-	-	-	-	16.5
CSc1cccc(NC(=O)Nc2nc3c(C)cccc3s2)c1	-	-	-	-	-	9.1
CCOP(=O)(OCC)/C(=N/OC(=O)c1ccc(OC)cc1)C(N)=O	-	-	70	-	-	-
C=C(C)CNC(=S)N/N=C/c1ccco1	-	-	-	-	-	-
CCCCOP(=O)(OCCCC)C1(NS(=O)(=O)c2ccccc2)C=CC(=O)c2ccccc21 (stereo unspecified)	-	-	99.4	-	-	-
Cc1c(C(=O)N2CCN(c3ccc(F)cc3)CC2)sc2nc3n(c(=O)c12)CCC3	-	-	-	-	-	-
COc1ccc2nc(C)cc(N/N=C/c3ccc(F)cc3)c2c1	-	-	-	-	-	9.2
COC(=O)c1ccccc1COc1cccn2c(N(C)CC3CC3)c(C)nc12	-	-	-	-	-	-
Cc1ccc2nc(NC(=O)CCn3c(=O)sc4ccccc43)sc2c1	-	-	-	72	-	-
COC1=CC(=O)c2nc(Cl)ccc2C1=O	-	-	86	-	.	.
COC(=O)C1=C(C)N(Cc2ccccc2)C(=O)N[C@H]1c1cccc(C(F)(F)F)c1	-	-	-	-	-	-
SMILES	TbMetRS inhib	iPSC survival up	Granule exo inh	ABCB6 inh 2	MC4R antag cAMP	MC4R ag barr
Clc1cccc(Cl)c1CSc1nnc(-c2ccncc2)s1	-	-	-	-	-	31
CCC(C)[C@@H](NC(=O)OC(C)(C)C)c1nnc(S(=O)(=O)Cc2cccc(C)c2)o1 (stereo partly specified)	-	-	81	-	-	-
O=C(CSc1ccc(Cl)cc1)NNC(=O)c1ccncc1	-	-	-	-	-	-
CCC1Oc2ccc(C)cc2N(CC(=O)NC2CCCCC2)C1=O (stereo unspecified)	-	-	-	-	-	-
O=C(CSc1nnc(NC(=O)C2CC(=O)N(c3ccccc3)C2)s1)NC1CCCC1 (stereo unspecified)	-	-	-	-	-	-
O=C(Nc1ccc(F)c(F)c1)c1cnc(-c2ccccc2)nc1-c1ccccc1	-	-	-	-	-	8.7
CCC(Cc1ccccc1)NC(=O)C1CC1 (stereo unspecified)	-	-	-	-	-	-
O=C(Nc1ccc(N2CCN(c3ccc(C(F)(F)F)cn3)CC2)nc1)c1cccs1	-	-	-	-	-	-
Cc1ccc(C)c(N(C)C(=O)c2cc3c(=O)[nH]c4ccc(C)cc4c3s2)c1	-	-	-	-	-	9.1
COc1ccc(N2CCN(S(=O)(=O)CCNC(=O)COc3ccccc3OC)CC2)cc1	-	-	-	-	-	-
COC(CNC(=O)Cc1c(C)nc2c(-c3ccccc3)c(C)nn2c1C)OC	-	-	-	-	-	-
CCCCCCCCCCOC(=O)Cn1c(COc2ccccc2C)[n+](C)c2ccccc21	-	-	79.8	-	-	49.2
Cc1cc(-c2cc(NC=O)c3ncc(-c4cccc(C(=O)NCCN(C)C)c4)n3c2)cc(C)c1O	-	-	-	-	-	-
COc1ccccc1/C=C1\SC(=S)N(CCC(=O)NCCc2ccc(O)cc2)C1=O	-	-	88.4	-	-	-
C#CCOCCOCCOCCNc1nc(N2CCN(C(=O)C([C@@H](C)CC)n3cc(C(N)CC(C)C)nn3)CC2)nc(N2CCN(C(=O)[C@H](CCC(=O)O)n3cc(C(N)CC(C)C)nn3)CC2)n1 (stereo partly specified)	-	-	76.4	-	-	-
CC(=O)OCCCNc1cc(Sc2ccc(Cl)cc2)c2nonc2c1[N+](=O)[O-]	-	-	64	-	-	-
Cc1nnc(SCc2nnc(-c3ccccc3Br)o2)s1	-	-	-	-	-	-
Nc1nonc1-n1nnc(C(=O)N/N=C/c2cccnc2)c1CSc1ccc(Cl)cc1	-	-	62	-	-	-
C[C@H](CO)N1C[C@H](C)[C@@H](CN(C)S(=O)(=O)c2cn(C)cn2)Oc2ccc(NC(=O)Nc3ccccc3)cc2C1=O	-	-	-	-	-	-
COc1cc(/C=C2\SC(=O)N(CCNC(=O)c3sc4cc(F)ccc4c3Cl)C2=O)cc(OC)c1OC	-	-	-	73.0	-	-
CC(C)(C)OC(=O)N1CCC(NC(=O)c2[nH]cnc2C(=O)Nc2ccccc2F)CC1	-	-	-	-	-	8.3
O=C(NNc1c2ccccc2nc2ccccc12)c1ccc(O)cc1O	-	-	-	-	-	-
O=C1CCC[C@@H]2[C@H](Cc3ccccc3)[C@@H](O)C[C@@H]3CCN1[C@@H]32	-	-	-	-	-	-
O=C(Nc1ccc2c(c1)OCO2)N1CCC(CO)(CC2CCCCO2)CC1 (stereo unspecified)	-	-	-	-	-	-
Cc1ccc(NC(=O)Cn2sc3nc(C)cc(C)c3c2=O)c(Cl)c1	-	-	81	-	-	-
COc1ccc(-c2cc(C(F)(F)F)c(C#N)c(SCC(=O)O)n2)cc1	-	-	-	-	-	-
